Results: publication PMC3777810 (Journal of medicinal chemistry, 2013)
Entries after “also recorded” stand apart in the source; their conditions may differ. Where a name gives a salt, the structure may show the parent alone.

Legend:
[1] = system: MA-10 mouse tumor Leydig cells; experiment: Steroidogenesis assay: progesterone production by RIA; assay type: cell-based; settings: for time of first maximum steroid production: 50 μM, 0–120 min, biphasic time response; for stimulation of progesterone production: 100 μM; for stimulation of progesterone production / progesterone production: 2 h incubation, RIA; for progesterone production: all tested concentrations (0–100 μM)
In short: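 Cells were plated at 2.5 × 10^4 per well, left to adhere 18 h, washed with PBS, then given serum-free medium with 0–100 μM test compound from DMSO stocks (final DMSO <0.02%; controls matched). Incubation was 2 h, or 0–120 min at 50 μM (n=2). Medium progesterone was measured by RIA with anti-progesterone antisera and normalized to well protein (Bradford, BSA standard).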

[2] = system: MA-10 mouse tumor Leydig cells; experiment: Cellular toxicity by MTT assay; assay type: cell-based; settings: 100 μM, 2 h
In short: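 MA-10 mouse Leydig tumor cells were grown in DMEM/F-12 Ham with 5% fetal bovine serum and 2.5% heat-inactivated horse serum. They were exposed to test compound for 2 h, at 100 μM or over 0.1–100 μM, and toxicity was read by MTT. Single-concentration data are mean ± S.E.M. (n=3), compared by one-way ANOVA with Newman-Keuls post-test. Dose curves were fitted by nonlinear regression.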

C57BL/6 mice = experiment: SmartCube behavioral assay; assay type: in vivo, mouse; settings: for SmartCube signature after chronic administration: 50 mg/kg i.p. once a day for 13 days; for SmartCube signature after a single dose: 50 mg/kg i.p., day 1, 15 min after dose
In short: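 Mice received test compound at 50 mg/kg i.p. once daily for 13 days, dosed 15 min before a session presenting multiple challenges, with at least 12 mice per group. Behavioral features were analyzed by computer algorithms and data mining. They were compared with a database of signatures from reference antipsychotics, anxiolytics and antidepressants.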

human GSK-3β = human GSK-3β (Homo sapiens, UniProt P49841); experiment: GSK-3β inhibition, phosphorylation of primed substrate; assay type: biochemical
Chain of human GSK-3β (P49841 whole entry): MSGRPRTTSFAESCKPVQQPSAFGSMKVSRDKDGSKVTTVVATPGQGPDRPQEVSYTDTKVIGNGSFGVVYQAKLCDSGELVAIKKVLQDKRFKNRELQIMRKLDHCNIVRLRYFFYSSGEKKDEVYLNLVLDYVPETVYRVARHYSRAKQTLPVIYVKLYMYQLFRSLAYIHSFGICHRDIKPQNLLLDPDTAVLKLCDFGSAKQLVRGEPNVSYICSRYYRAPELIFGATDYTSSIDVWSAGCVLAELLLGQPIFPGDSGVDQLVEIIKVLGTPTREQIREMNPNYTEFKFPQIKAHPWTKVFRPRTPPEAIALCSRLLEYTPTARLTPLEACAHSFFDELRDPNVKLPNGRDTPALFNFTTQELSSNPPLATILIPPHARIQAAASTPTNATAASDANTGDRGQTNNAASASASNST

mouse model of mania = settings: amphetamine and chlordiazepoxide induced; cited from earlier work

Compound | stimulation of progesterone production [1] | cellular toxicity (MTT) [2] | progesterone production [1] | also measured
COCCn1cc(C2=C(c3coc4ccccc34)C(=O)NC2=O)c2ccccc21 [Compound 9, 3-(Benzofuran-3-yl)-4-(1-(2-methoxyethyl)-1H-indol-3-yl)-1H-pyrrole-2,5-dione] | bioactive in stimulating progesterone production | either low or no apparent toxicity | – | time of first maximum steroid production [1]: ≤ 15 min; SmartCube signature after chronic administration (C57BL/6 mice): predicting anxiolytic-like activity; SmartCube signature after a single dose (C57BL/6 mice): Neither compound demonstrated any classified behavioral activity
COCCc1cccc2c(C3=C(c4coc5ccccc45)C(=O)NC3=O)cn(CCOC)c12 [Compound 23, 3-(Benzofuran-3-yl)-4-(1,7-bis(2-methoxyethyl)-1H-indol-3-yl)-1H-pyrrole-2,5-dione] | – | low, but observable signs of cytotoxicity | < 30 ng progesterone/mg protein | –
O=C1NC(=O)C(c2cn3c4c(cc(F)cc24)CN(C(=O)N2CCC(N4CCCCC4)CC2)CC3)=C1c1coc2ccccc12 [Compound 30, 3-(2-([1,4’-Bipiperidine]-1’-carbonyl)-9-fluoro-1,2,3,4-tetrahydro-[1,4]diazepino[6,7,1-hi]indol-7-yl)-4-(benzofuran-3-yl)-1H-pyrrole-2,5-dione trifluoroacetate] | – | significantly more cytotoxic | – | –
COCCn1cc(C2=C(c3coc4ccccc34)C(=O)NC2=O)c2cc(F)c(F)cc21 [Compound 12, 3-(Benzofuran-3-yl)-4-(5,6-difluoro-1-(2-methoxyethyl)-1H-indol-3-yl)-1H-pyrrole-2,5-dione] | bioactive in stimulating progesterone production | significantly more cytotoxic; also recorded: toxic to the MA-10 cells | – | –
COCCn1cc(C2=C(c3coc4ccccc34)C(=O)NC2=O)c2cccnc21 [Compound 16, 3-(Benzofuran-3-yl)-4-(1-(2-methoxyethyl)-1H-pyrrolo[2,3-b]pyridin-3-yl)-1H-pyrrole-2,5-dione] | – | low, but observable signs of cytotoxicity | < 30 ng progesterone/mg protein | –
COc1cc2c(C3=C(c4coc5ccccc45)C(=O)NC3=O)cn(C)c2cn1 [Compound 17, 3-(Benzofuran-3-yl)-4-(5-methoxy-1-methyl-1H-pyrrolo[2,3-c]pyridin-3-yl)-1H-pyrrole-2,5-dione] | – | – | < 30 ng progesterone/mg protein | –
Cn1cc(C2=C(c3coc4ccccc34)C(=O)NC2=O)c2cc(Br)cnc21 [Compound 13, 3-(Benzofuran-3-yl)-4-(5-bromo-1-methyl-1H-pyrrolo[2,3-b]pyridin-3-yl)-1H-pyrrole-2,5-dione] | bioactive in stimulating progesterone production | either low or no apparent toxicity | – | IC50 (human GSK-3β): 5 nM
Cn1cc(C2=C(c3cnc4ccccn34)C(=O)NC2=O)c2cc(Br)ccc21 [Compound 20, 3-(5-Bromo-1-methyl-1H-indol-3-yl)-4-(imidazo[1,2-a]pyridin-3-yl)-1H-pyrrole-2,5-dione trifluoroacetate] | – | – | < 30 ng progesterone/mg protein | –
Cn1cc(C2=C(c3cnc4ccccn34)C(=O)NC2=O)c2cc3c(cc21)OCO3 [Compound 19, 3-(Imidazo[1,2-a]pyridin-3-yl)-4-(5-methyl-5H-[1,3]dioxolo[4,5-f]indol-7-yl)-1H-pyrrole-2,5-dione trifluoroacetate] | – | – | – | IC50 (human GSK-3β): 5 nM
O=C1NC(=O)C(c2cn3c4c(cc(F)cc24)CNCC3)=C1c1coc2ccccc12 [Compound 25, 3-(Benzofuran-3-yl)-4-(9-fluoro-1,2,3,4-tetrahydro-[1,4]diazepino[6,7,1-hi]indol-7-yl)-1H-pyrrole-2,5-dione trifluoroacetate] | – | – | < 30 ng progesterone/mg protein | –
COCCn1cc(C2=C(c3coc4ccccc34)C(=O)NC2=O)c2cc(Br)cnc21 [Compound 14, 3-(Benzofuran-3-yl)-4-(5-bromo-1-(2-methoxyethyl)-1H-pyrrolo[2,3-b]pyridin-3-yl)-1Hpyrrole-2,5-dione] | bioactive in stimulating progesterone production | either low or no apparent toxicity | – | –
O=C1NC(=O)C(c2cn3c4c(cc(F)cc24)CN(C(=O)N2CCOCC2)CC3)=C1c1coc2ccccc12 [Compound 31, 3-(Benzofuran-3-yl)-4-(9-fluoro-2-(morpholine-4-carbonyl)-1,2,3,4-tetrahydro-[1,4]diazepino[6,7,1-hi]indol-7-yl)-1H-pyrrole-2,5-dione] | – | significantly more cytotoxic | – | –
Cn1cc(C2=C(c3coc4ccccc34)C(=O)NC2=O)c2cc(Br)ccc21 [Compound 1, 3-(benzofuran-3-yl)-4-(5-bromo-1-methyl-1H-indol-3-yl)-1H-pyrrole-2,5-dione] | bioactive in stimulating progesterone production | either low or no apparent toxicity | – | time of first maximum steroid production [1]: ≤ 15 min; SmartCube signature after chronic administration (C57BL/6 mice): predicting anxiolytic-like activity; SmartCube signature after a single dose (C57BL/6 mice): Neither compound demonstrated any classified behavioral activity; effect on hyperactivity (mouse model of mania): attenuates hyperactivity
COCCc1cccc2c(C3=C(c4coc5ccccc45)C(=O)NC3=O)cn(C)c12 [Compound 21, 3-(Benzofuran-3-yl)-4-(7-(2-methoxyethyl)-1-methyl-1H-indol-3-yl)-1H-pyrrole-2,5-dione] | bioactive in stimulating progesterone production | either low or no apparent toxicity | – | –
O=C1NC(=O)C(c2cn3c4c(cc(Br)cc24)CNCC3)=C1c1coc2ccccc12 [Compound 26, 3-(Benzofuran-3-yl)-4-(9-bromo-1,2,3,4-tetrahydro-[1,4]diazepino[6,7,1-hi]indol-7-yl)-1H-pyrrole-2,5-dione trifluoroacetate] | bioactive in stimulating progesterone production | toxic to the MA-10 cells | – | –
